Results on 2 compounds are retold here after ChEMBL document CHEMBL1909630, “Azaxanthene based selective glucocorticoid receptor modulators: design, synthesis, and pharmacological evaluation of (S)-4-(5-(1-((1,3,4-thiadiazol-2-yl)amino)-2-methyl-1-oxopropan-2-yl)-5H-chromeno[2,3-b]pyridin-2-yl)-2-fluoro-N,N-dimethylbenzamide (BMS-776532) and its methylene homologue …” (J Med Chem, 2011).

One series deals with Rattus norvegicus. Nature of the series: Antiinflammatory activity in Sprague-Dawley rat assessed as carrageenan-induced paw edema at 30 mg/kg, po administered as a single dose 2 hrs before carrageenan challenge measured 4 hrs post carrageenan challenge by plethysmometry relative to control.
Series [1] has as its target T1, Mineralocorticoid receptor (Homo sapiens, UniProt P08235).
T1 sequence (P08235 whole entry): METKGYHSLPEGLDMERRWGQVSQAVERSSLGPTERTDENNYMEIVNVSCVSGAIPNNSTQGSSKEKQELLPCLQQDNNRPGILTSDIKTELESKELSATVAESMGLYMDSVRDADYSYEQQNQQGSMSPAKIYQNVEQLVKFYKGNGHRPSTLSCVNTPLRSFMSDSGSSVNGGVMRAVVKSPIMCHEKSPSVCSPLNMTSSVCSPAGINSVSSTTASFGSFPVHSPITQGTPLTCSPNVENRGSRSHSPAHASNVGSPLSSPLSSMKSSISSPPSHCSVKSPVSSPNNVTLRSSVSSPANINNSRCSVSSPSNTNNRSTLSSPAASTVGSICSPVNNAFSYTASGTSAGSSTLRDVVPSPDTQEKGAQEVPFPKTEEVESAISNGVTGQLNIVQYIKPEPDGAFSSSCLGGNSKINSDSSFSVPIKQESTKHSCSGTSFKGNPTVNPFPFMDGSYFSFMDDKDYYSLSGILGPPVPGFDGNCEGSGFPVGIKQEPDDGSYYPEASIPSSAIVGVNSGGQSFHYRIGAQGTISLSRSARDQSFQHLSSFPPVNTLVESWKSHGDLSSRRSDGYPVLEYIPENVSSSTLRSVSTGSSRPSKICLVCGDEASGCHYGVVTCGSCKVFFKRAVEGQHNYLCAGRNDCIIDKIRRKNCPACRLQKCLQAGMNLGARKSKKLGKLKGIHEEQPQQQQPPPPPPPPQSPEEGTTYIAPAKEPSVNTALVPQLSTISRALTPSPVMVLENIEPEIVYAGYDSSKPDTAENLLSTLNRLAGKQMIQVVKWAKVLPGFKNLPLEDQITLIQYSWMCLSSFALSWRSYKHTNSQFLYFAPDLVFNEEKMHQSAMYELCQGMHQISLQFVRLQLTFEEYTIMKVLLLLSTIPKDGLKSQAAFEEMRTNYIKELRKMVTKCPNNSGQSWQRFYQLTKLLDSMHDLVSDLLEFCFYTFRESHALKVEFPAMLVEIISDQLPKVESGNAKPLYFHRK
Briefly: Agonist activity at human mineralocorticoid receptor expressed in human A549 cells by fluorescence polarization assay. The format is functional, cell-based. (Polarisation of emitted light reports the rotation of a fluorescent probe.)

Series [2] deals with T2, Glucocorticoid receptor (Homo sapiens, UniProt P04150).
T2 sequence (P04150 whole entry): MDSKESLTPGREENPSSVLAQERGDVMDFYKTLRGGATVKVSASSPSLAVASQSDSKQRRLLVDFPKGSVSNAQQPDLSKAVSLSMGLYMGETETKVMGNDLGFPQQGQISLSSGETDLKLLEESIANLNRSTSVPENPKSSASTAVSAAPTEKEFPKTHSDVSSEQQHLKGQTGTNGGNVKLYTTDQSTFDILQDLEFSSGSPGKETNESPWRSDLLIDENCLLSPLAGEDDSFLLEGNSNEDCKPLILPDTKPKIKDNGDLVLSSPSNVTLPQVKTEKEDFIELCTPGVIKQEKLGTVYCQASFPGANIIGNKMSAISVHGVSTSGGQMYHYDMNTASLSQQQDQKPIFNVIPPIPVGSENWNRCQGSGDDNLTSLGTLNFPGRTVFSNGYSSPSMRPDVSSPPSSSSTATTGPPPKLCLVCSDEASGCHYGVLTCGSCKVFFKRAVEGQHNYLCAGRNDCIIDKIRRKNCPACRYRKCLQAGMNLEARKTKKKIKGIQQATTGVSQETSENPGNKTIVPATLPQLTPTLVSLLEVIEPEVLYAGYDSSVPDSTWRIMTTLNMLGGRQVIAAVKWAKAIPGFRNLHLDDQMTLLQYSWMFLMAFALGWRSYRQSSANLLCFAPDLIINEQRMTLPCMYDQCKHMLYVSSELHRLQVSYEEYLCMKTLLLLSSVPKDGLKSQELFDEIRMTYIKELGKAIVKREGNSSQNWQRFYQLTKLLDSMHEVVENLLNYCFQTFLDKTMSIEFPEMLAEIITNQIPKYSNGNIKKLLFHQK
Briefly: Transrepression activity at glucocorticoid receptor alpha in IL-1beta-stimulated human A549 cells assessed as inhibition of NFkappaB-dependent E-selectin transcription by luciferase reporter gene assay. Type of series: cell-based. A general note: A reporter such as luciferase makes a cellular process visible.

A short description of series [3]: Oral bioavailability in Sprague-Dawley rat at 50 mg/kg. Type of series: ADME, organism-based. The settings on record: in vivo. The procedure, abridged:
(§1)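 Male Sprague-Dawley rats received a single intravenous (1 mg/kg) or oral (10 or 50 mg/kg) dose. Plasma pharmacokinetic parameters were derived from these profiles.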

Series [4] relates to Blood. Nature of the series: Antiinflammatory activity in human whole blood assessed as inhibition of IL-1beta-induced IL-8 production after overnight incubation by ELISA. Type of series: functional, tissue-based. A digest of the protocol:
(§2)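 Whole blood from two donors per experiment was collected into ACD-A. Compounds were added and the blood was incubated about 20 h at 37 °C under 5% CO2. Blood was then stimulated for 5 h with LPS (final 100 ng/mL, for TNFα) or IL-1β (final 10 ng/mL, for IL-8). Plasma TNFα or IL-8 was measured by ELISA. Efficacy was expressed as % of dexamethasone, and values are means of at least two experiments.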

A short description of series [5]: Cmax in Sprague-Dawley rat at 50 mg/kg, po. The format is ADME, organism-based. Further details: dose 50 mg/kg, route oral. The conditions noted are these: in vivo. The procedure, abridged:
as §1

The target of series [6] is T2, Glucocorticoid receptor. Briefly: Transactivation activity at glucocorticoid receptor alpha human 13D3/Huh7 cells assessed as induction of TAT activity after 4 hrs by spectrophotometry. The format is cell-based, Huh-7.
A short description of series [7]: Cmax in Sprague-Dawley rat at 10 mg/kg, po. The format is ADME, organism-based. Further details: dose 10 mg/kg, route oral. The conditions noted are these: in vivo. A digest of the protocol: as §1
Series [8] is described as follows: Tmax in Sprague-Dawley rat at 50 mg/kg, po. The arrangement: dose 50 mg/kg, route oral. The conditions noted are these: in vivo. The format is ADME, organism-based. A digest of the protocol: as §1
For series [9], the target named is T2, Glucocorticoid receptor. Briefly: Transactivation activity at GR-alpha in human NP1 Hela cells assessed as induction of GAL4-DBD after 20 hrs by luciferase reporter gene assay. The format is cell-based.
For series [10], the system named is Blood. Nature of the series: Antiinflammatory activity in human whole blood assessed as inhibition of LPS-induced TNFalpha production after overnight incubation by ELISA relative to Dexamethasone. The format is functional. A digest of the protocol: as §2
In general terms: An ELISA detects its analyte on a solid surface through an enzyme-linked reagent.

A short description of series [11]: Oral bioavailability in Sprague-Dawley rat at 10 mg/kg. Type of series: ADME, organism-based. The settings on record: in vivo. The procedure, abridged: as §1

One may read the EC50 as the concentration needed to bring the measured effect to its halfway point. A word on the Cmax: it is the maximum level reached in the sampled fluid or tissue. As usually defined, the Tmax is the time from dosing to the highest level.

Take `CN(C)C(=O)c1ccc(-c2ccc3c(n2)Oc2ccccc2[C@H]3C(C)(C)C(=O)Nc2nncs2)cc1F`: the level, % of control at 30 mg/kg in the series on Rattus norvegicus was determined as 42%. Besides, the EC50 in series [1] is above 5 µM; at Glucocorticoid receptor [2], 33.8 nM; in the series on Blood [4], 1140 nM; at Glucocorticoid receptor [6], 150 nM; on Glucocorticoid receptor [9], 242 nM. The bioavailability came out at 119% in series [3] and 20% in series [11]. The figures for the Cmax in series [5] and in series [7] were 3210 ng/mL and 285 ng/mL, respectively. The time of peak concentration (Tmax) in series [8] was determined as 1.7 h. Also, the Imax in the series on Blood [10] is recorded as 83%.

On to `CCN(C)C(=O)c1ccc(-c2ccc3c(n2)Oc2ccccc2[C@@H]3C(C)(C)C(=O)Nc2nncs2)cc1F`, for which, in the series with Rattus norvegicus, the level, % of control at 30 mg/kg came out at 54%. Further, the EC50 in series [1] was above 5 µM; at Glucocorticoid receptor [2] it was 6.89 nM; in the series on Blood [4] it was 628 nM; on Glucocorticoid receptor [6] it was 88 nM; on Glucocorticoid receptor [9], 98.5 nM. Further, the bioavailability in series [3] was determined as 107%; in [11], 17%. Besides, the results for the Cmax in series [5] and in [7] were 3080 ng/mL and 351 ng/mL, respectively. The Tmax in series [8] was 3.3 h. Also, the Imax in the series on Blood [10] came to 91%.
